The results in this text go back to ChEMBL document CHEMBL4130343, “Design, synthesis, and evaluation of benzofuran derivatives as novel anti-pancreatic carcinoma agents via interfering the hypoxia environment by targeting HIF-1α pathway” (Eur J Med Chem, 2017).

What all share (type): functional, cell-based
One assay concerns MCF7. Nature of the assay: Antiproliferative activity against human MCF7 cells after 48 hrs by MTT assay. The conditions noted are these: MCF7, 48 h. In a few lines:
(§1)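 Cells were seeded at 5×10^5 cells/mL overnight and exposed to graded compound concentrations for 48 h. MTT (5 mg/mL stock) was added for 4 h at 37 °C, and formazan was dissolved in DMSO. Absorbance was read at 570 nm. IC₅₀ was fitted from the curves; values are mean ± SD, n = 3.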
Background: Formazan colour is commonly taken as a measure of viable cells.

In assay [1] the test system is HCT-116. Nature of the assay: Antiproliferative activity against human HCT116 cells after 48 hrs by MTT assay. The conditions noted are these: HCT-116, 48 h. In a few lines: as §1
For assay [2], the system named is HCT-116. Nature of the assay: Antiproliferative activity against p53-deficient human HCT116 cells after 48 hrs by MTT assay. The conditions noted are these: HCT-116, 48 h. Summed up: as §1
The test system of the next assay is MDA-MB-231. Nature of the assay: Antiproliferative activity against human MDA-MB-231 cells after 48 hrs by MTT assay. Particulars: MDA-MB-231, 48 h. Summed up: as §1
A further assay concerns PANC-1. The assay is described as follows: Antiproliferative activity against human PANC1 cells after 48 hrs by MTT assay. Particulars: PANC-1, 48 h. Summed up:
as §1

Another assay has as its system BXPC-3. The assay is described as follows: Antiproliferative activity against human BxPC3 cells after 48 hrs by MTT assay. The conditions noted are these: BXPC-3, 48 h. In a few lines: as §1
The test system of the next assay is A549. The assay is described as follows: Antiproliferative activity against human A549 cells after 48 hrs by MTT assay. Particulars: A549, 48 h. Summed up:
as §1

As usually defined, the IC50 is the concentration at which inhibition is half-maximal. With `CNCCNC(=O)c1oc2ccc(N(Cc3ccc(Br)cc3)S(=O)(=O)c3ccc(Br)cc3)cc2c1C`, the IC50 was found to be 4.37 µM in the assay with MCF7; 2.44 µM in the assay on HCT-116 [1]; 2.37 µM with HCT-116 [2]; 7.96 µM in the assay with MDA-MB-231; 2.49 µM in the assay on PANC-1; 5.13 µM with BXPC-3. In the assay with A549, this molecule gave an IC50 of 3.08 µM.

`Cc1c(C(=O)NCCNc2ccccc2)oc2ccc(N(Cc3ccc(Br)cc3)S(=O)(=O)c3ccc(Br)cc3)cc12`: the IC50 in the assay on MCF7, in the assay on HCT-116 [1], in the assay with HCT-116 [2], with MDA-MB-231, in the assay on PANC-1 and in the assay with BXPC-3 was more than 40 µM each time. Further, the IC50 with A549 was more than 40 µM.

As to `Cc1c(C(=O)N2CCNCC2)oc2ccc(N(Cc3ccc(Br)cc3)S(=O)(=O)c3ccc(Br)cc3)cc12`, the IC50 in the assay on MCF7 was found to be 9.72 µM; in the assay on HCT-116 [1], 3 µM; in the assay on HCT-116 [2] it was 3.3 µM; in the assay with MDA-MB-231, 9.04 µM; in the assay on PANC-1, 8.38 µM; in the assay on BXPC-3 it was 19.6 µM. Also, half-maximal inhibition in the assay on A549 (IC50) required 8.68 µM.

With `Cc1c(C(=O)NCCN2CCCCC2)oc2ccc(N(Cc3ccc(Br)cc3)S(=O)(=O)c3ccc(Br)cc3)cc12`, the IC50 in the assay on MCF7 stood at 3.36 µM; in the assay with HCT-116 [1], 2.23 µM; in the assay with HCT-116 [2], 2.84 µM; with MDA-MB-231 it was 9.26 µM; in the assay with PANC-1, 6.94 µM; in the assay with BXPC-3 it was 3.71 µM. Also, in the assay on A549, the IC50 was found to be 5.17 µM.

With `CCN(CC)CCNC(=O)c1sc2ccc(N(Cc3ccc(Br)cc3)S(=O)(=O)c3ccc(Br)cc3)cc2c1C`, the IC50 amounted to 10.9 µM in the assay with HCT-116 [1], 7.65 µM in the assay with PANC-1 and 7.88 µM in the assay on BXPC-3.

For `Cc1c(C(=O)N2CCN(C)CC2)oc2ccc(N(Cc3ccc(Br)cc3)S(=O)(=O)c3ccc(Br)cc3)cc12`, the IC50 with MCF7 is more than 40 µM; in the assay on HCT-116 [1] it was 8.55 µM; with HCT-116 [2], 5.47 µM; with MDA-MB-231 it was more than 40 µM; in the assay with PANC-1 it was more than 40 µM; with BXPC-3, more than 40 µM. Moreover, inhibition in the assay on A549 was half-maximal at 22.3 µM (IC50).

For `Cc1c(C(=O)NCCc2ccc(S(N)(=O)=O)cc2)oc2ccc(N(Cc3ccc(Br)cc3)S(=O)(=O)c3ccc(Br)cc3)cc12`, the IC50 in the assay on MCF7 is more than 40 µM; with HCT-116 [1], 5.59 µM; with HCT-116 [2], 19.2 µM; in the assay with MDA-MB-231, more than 40 µM; in the assay on PANC-1, more than 40 µM; with BXPC-3, more than 40 µM. Also, in the assay with A549, the IC50 was more than 40 µM.

On to `Cc1c(C(=O)NCCN(C(C)C)C(C)C)oc2ccc(N(Cc3ccc(Br)cc3)S(=O)(=O)c3ccc(Br)cc3)cc12`, for which the IC50 turned out to be 10.9 µM in the assay with MCF7; 10.4 µM in the assay with HCT-116 [1]; 3.11 µM with HCT-116 [2]; 9.44 µM in the assay with MDA-MB-231; 6.25 µM in the assay on PANC-1; 28.3 µM with BXPC-3. The same molecule registered a half-maximal inhibitory concentration (IC50) with A549 of 5.5 µM.

With `Cc1c(C(=O)N2CCOCC2)oc2ccc(N(Cc3ccc(Br)cc3)S(=O)(=O)c3ccc(Br)cc3)cc12`, the IC50 with MCF7 was 15.4 µM; in the assay on HCT-116 [1], 22.1 µM; in the assay on HCT-116 [2] it was 26.4 µM; with MDA-MB-231, 25.1 µM; in the assay on PANC-1 it was 23.8 µM; in the assay with BXPC-3, 29.1 µM. This molecule also gave an IC50 in the assay on A549 of 19.1 µM.

With `CN(C)CCNC(=O)c1nc2cc(N(Cc3ccc(Br)cc3)S(=O)(=O)c3ccc(Br)cc3)ccc2o1`, the IC50 with HCT-116 [1] stood at 14.3 µM; in the assay on PANC-1, 13.6 µM; in the assay on BXPC-3, 13.7 µM.

Turning to `CN1CCC(NC(=O)c2nc3cc(N(Cc4ccc(Br)cc4)S(=O)(=O)c4ccc(Br)cc4)ccc3o2)CC1`, the IC50 in the assay with HCT-116 [1] was 7.32 µM; in the assay on PANC-1, 5.91 µM; with BXPC-3 it was 10.2 µM.

As to `CCN(CC)CCNC(=O)c1nc2cc(N(Cc3ccc(Br)cc3)S(=O)(=O)c3ccc(Br)cc3)ccc2o1`, the values for the half-maximal inhibitory concentration (IC50) in the assay on HCT-116 [1], with PANC-1 and in the assay on BXPC-3 were 14.3 µM, 12.6 µM and 16.3 µM, respectively.

With `Cc1c(C(=O)NCCN2CCOCC2)oc2ccc(N(Cc3ccc(Br)cc3)S(=O)(=O)c3ccc(Br)cc3)cc12`, the IC50 was 17.2 µM in the assay on MCF7; 10.5 µM with HCT-116 [1]; 13.3 µM in the assay on HCT-116 [2]; 23.5 µM with MDA-MB-231; 32.1 µM with PANC-1; 27.2 µM with BXPC-3. The same molecule showed a 50% inhibitory concentration (IC50) with A549 of 21.4 µM.

Consider `Cc1c(C(=O)OCCCN(C)C)oc2ccc(N(Cc3ccc(Br)cc3)S(=O)(=O)c3ccc(Br)cc3)cc12`, for which the IC50 with MCF7 was found to be 39.7 µM; in the assay on HCT-116 [1], 11.2 µM; in the assay with HCT-116 [2], 7.05 µM; in the assay on MDA-MB-231, 28.6 µM; in the assay with PANC-1 it was 24.6 µM; in the assay with BXPC-3 it was 24.2 µM. This molecule also registered an IC50 in the assay on A549 of more than 40 µM.

As to `Cc1ccc(NC(=O)c2oc3ccc(N(Cc4ccc(Br)cc4)S(=O)(=O)c4ccc(Br)cc4)cc3c2C)nc1`, the 50% inhibitory concentration (IC50) with MCF7, in the assay on HCT-116 [1], in the assay with HCT-116 [2], in the assay with MDA-MB-231, in the assay with PANC-1 and with BXPC-3 was more than 40 µM throughout. Besides, the IC50 in the assay on A549 is more than 40 µM.

`Cc1c(C(=O)NCC(O)CO)oc2ccc(N(Cc3ccc(Br)cc3)S(=O)(=O)c3ccc(Br)cc3)cc12` (stereo not given): the IC50 is 36.5 µM in the assay with MCF7; 27.8 µM in the assay on HCT-116 [1]; 11.5 µM in the assay on HCT-116 [2]; 16.5 µM in the assay on MDA-MB-231; 29.3 µM in the assay with PANC-1; 27.6 µM with BXPC-3. Moreover, in the assay with A549, the IC50 came to 30.5 µM.

As for `Cc1c(C(=O)NCCN2CCN(C)CC2)oc2ccc(N(Cc3ccc(Br)cc3)S(=O)(=O)c3ccc(Br)cc3)cc12`, the IC50 in the assay with MCF7 turned out to be 5.66 µM; with HCT-116 [1], 3.81 µM; in the assay with HCT-116 [2], 2.59 µM; with MDA-MB-231, 7.5 µM; in the assay on PANC-1, 5.04 µM; in the assay on BXPC-3, 2.6 µM. For the same molecule, in the assay on A549, half-maximal inhibition (IC50) required 5.03 µM.

For `Cc1c(C(=O)NCCCN(C)C)oc2ccc(N(Cc3ccc(Br)cc3)S(=O)(=O)c3ccc(Br)cc3)cc12`, the IC50 with MCF7 came out at 3.71 µM; in the assay with HCT-116 [1], 3.07 µM; in the assay on HCT-116 [2], 3.73 µM; in the assay with MDA-MB-231, 6.68 µM; in the assay on PANC-1 it was 2.3 µM; with BXPC-3, 2.02 µM. In the assay on A549, this molecule yielded an IC50 of 4.31 µM.

For the molecule `Cc1c(C(=O)NCCN(C)C)sc2ccc(N(Cc3ccc(Br)cc3)S(=O)(=O)c3ccc(Br)cc3)cc12`, the values for the IC50 with HCT-116 [1], in the assay on PANC-1 and with BXPC-3 were 9.8 µM, 7.89 µM and 9 µM, respectively.

For `CCN(CC)CCNC(=O)c1[nH]c2ccc(N(Cc3ccc(Br)cc3)S(=O)(=O)c3ccc(Br)cc3)cc2c1C`, the IC50 in the assay with HCT-116 [1] turned out to be 15.8 µM; in the assay with PANC-1, 10.5 µM; with BXPC-3, 17.4 µM.

On to `Cc1c(C(=O)NC2CCN(C)CC2)sc2ccc(N(Cc3ccc(Br)cc3)S(=O)(=O)c3ccc(Br)cc3)cc12`, for which the figures for the IC50 in the assay with HCT-116 [1], with PANC-1 and in the assay on BXPC-3 were 10.1 µM, 5.2 µM and 7.1 µM, respectively.

Regarding `Cc1c(C(=O)NCCN(C)C)[nH]c2ccc(N(Cc3ccc(Br)cc3)S(=O)(=O)c3ccc(Br)cc3)cc12`, the IC50 worked out at 16.6 µM with HCT-116 [1], 11.2 µM with PANC-1 and 6.98 µM in the assay with BXPC-3.

On to `Cc1c(C(=O)NC2CCN(C)CC2)[nH]c2ccc(N(Cc3ccc(Br)cc3)S(=O)(=O)c3ccc(Br)cc3)cc12`, for which the IC50 with HCT-116 [1] amounted to 14.5 µM; in the assay on PANC-1 it was 3.67 µM; in the assay with BXPC-3, 7.5 µM.
